Experimental data: ChEMBL document CHEMBL1134770, “Novel, potent, and selective phosphodiesterase 5 inhibitors: synthesis and biological activities of a series of 4-aryl-1-isoquinolinone derivatives” (J Med Chem, 2001)

What was measured:
[1] = biological target: T1, cGMP-dependent 3',5'-cyclic phosphodiesterase (Bos taurus, UniProt P14099); experiment: Inhibition of bovine adrenal gland Phosphodiesterase 2 (PDE2)
T1 sequence (P14099 whole entry): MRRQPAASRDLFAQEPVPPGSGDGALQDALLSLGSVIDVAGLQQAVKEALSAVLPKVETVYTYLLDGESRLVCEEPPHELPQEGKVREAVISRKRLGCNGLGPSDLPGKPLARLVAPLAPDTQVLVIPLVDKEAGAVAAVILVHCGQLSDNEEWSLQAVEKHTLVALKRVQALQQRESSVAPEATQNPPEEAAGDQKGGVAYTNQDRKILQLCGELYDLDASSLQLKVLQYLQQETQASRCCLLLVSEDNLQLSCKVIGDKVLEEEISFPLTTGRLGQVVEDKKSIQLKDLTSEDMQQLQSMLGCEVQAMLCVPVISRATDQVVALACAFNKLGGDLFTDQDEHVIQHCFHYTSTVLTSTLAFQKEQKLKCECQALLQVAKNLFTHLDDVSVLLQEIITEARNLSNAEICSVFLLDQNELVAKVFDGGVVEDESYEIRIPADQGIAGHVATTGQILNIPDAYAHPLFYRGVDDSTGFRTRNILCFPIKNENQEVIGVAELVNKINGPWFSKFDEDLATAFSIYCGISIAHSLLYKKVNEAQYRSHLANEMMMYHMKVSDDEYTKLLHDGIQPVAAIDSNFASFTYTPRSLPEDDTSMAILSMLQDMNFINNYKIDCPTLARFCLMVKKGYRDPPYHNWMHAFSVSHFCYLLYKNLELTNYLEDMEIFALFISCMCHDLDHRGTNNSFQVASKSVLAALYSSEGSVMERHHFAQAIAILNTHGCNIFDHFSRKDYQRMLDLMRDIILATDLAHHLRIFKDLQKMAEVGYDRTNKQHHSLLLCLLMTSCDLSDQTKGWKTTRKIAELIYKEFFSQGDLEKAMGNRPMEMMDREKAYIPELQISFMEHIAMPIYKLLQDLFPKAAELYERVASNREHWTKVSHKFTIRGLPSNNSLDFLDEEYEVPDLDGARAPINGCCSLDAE
Method in brief: (§1)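 Boiled, then snake-venom nucleotidase for 30 min at 37 °C, methanol stop, Dowex separation, scintillation counting. IC50 from log concentration-inhibition curve (≥4 points), mean of ≥2 duplicate experiments.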

[2] = biological target: cGMP-specific 3',5'-cyclic phosphodiesterase (Canis lupus familiaris, UniProt O77746); experiment: Inhibitory activity against canine lung Phosphodiesterase 5 (PDE5); method in brief: as §1
[3] = biological target: Phosphodiesterase 1 (Rattus norvegicus, UniProt Q63421+Q9EPR9+Q01066); experiment: Inhibitory activity against rat heart Phosphodiesterase 1(PDE1); assay type: protein assay
[4] = biological target: Phosphodiesterase 3 (Canis familiaris); experiment: Inhibitory activity against canine heart Phosphodiesterase 3 (PDE3)
[5] = Relaxant effect on isolated rabbit corpus cavernosum; assay type: functional, tissue-based, Oryctolagus cuniculus; conditions: target entry is the homologue from another species
[6] = biological target: Phosphodiesterase 4 (Canis familiaris); experiment: Inhibition of canine lung Phosphodiesterase 4 (PDE4)

| IC50 [1] [nM] | IC50 [2] [nM] | IC50 [3] [nM] | IC50 [4] [nM] | EC30 [5] [nM] | IC50 [6] [nM] | SMILES |
| --- | --- | --- | --- | --- | --- | --- |
| – | > 10000 | > 10000 | > 10000 | – | – | CNc1ccc(-n2c(C(=O)OC)c(-c3cc(OC)c(OC)c(OC)c3)c3cc(OC)c(OC)cc3c2=O)cc1 |
| – | 380 | 3100 | > 10000 | – | – | COC(=O)c1c(-c2cc(OC)c(OC)c(OC)c2)c2cc(OC)c(OC)cc2c(=O)n1Cc1ccccc1 |
| – | 580 | > 10000 | > 10000 | – | – | COC(=O)c1c(-c2cc(OC)c(OC)c(OC)c2)c2cc(OC)c(OC)cc2c(=O)n1C1CCCC1 |
| – | 97 | 3900 | > 10000 | – | – | COC(=O)c1c(-c2cc(OC)c(OC)c(OC)c2)c2cc(OC)ccc2c(=O)n1-c1ccc(N)cc1.Cl |
| – | 250 | > 10000 | > 10000 | – | – | COC(=O)c1c(-c2cc(OC)c(OC)c(OC)c2)c2cc(OC)c(OC)cc2c(=O)n1-c1cccc(N)c1.Cl |
| – | > 10000 | > 10000 | > 10000 | – | – | COC(=O)c1c(-c2cc(OC)c(OC)c(OC)c2)c2cc(OC)c(OC)cc2c(=O)n1-c1ccc(N(C)C)cc1.Cl |
| – | 20 | 1000 | > 10000 | – | – | COC(=O)c1c(-c2cc(OC)c(OC)c(OC)c2)c2ccc(OC)cc2c(=O)n1-c1ccc(N)cc1.Cl |
| – | 21 | > 10000 | 4400 | – | – | COC(=O)c1c(-c2cc(OC)c(OC)c(OC)c2)c2cc(OC)c(OC)cc2c(=O)n1-c1ccc(N)cc1.Cl |
| – | 27 | > 10000 | > 10000 | – | – | CCOc1cc2c(-c3cc(OC)c(OC)c(OC)c3)c(C(=O)OC)n(-c3ccc(N)cc3)c(=O)c2cc1OCC.Cl |
| – | 30 | > 10000 | > 10000 | – | – | COC(=O)c1c(-c2cc(OC)c(OC)c(OC)c2)c2cc(OC)c(OC)cc2c(=O)n1-c1ccccc1 |
| – | 170 | > 10000 | > 10000 | – | – | COC(=O)c1c(-c2cc(OC)c(OC)c(OC)c2)c2cc(OC)c(OC)cc2c(=O)n1-c1ccc(Cl)cc1 |
| – | > 10000 | > 10000 | – | – | – | COC(=O)c1c(-c2cc(OC)c(OC)c(OC)c2)c2cc(OC)c(OC)cc2c(=O)n1-c1ccc(OC)cc1 |
| – | 110 | > 10000 | > 10000 | – | – | COC(=O)c1c(-c2cc(OC)c(OC)c(OC)c2)c2cc(OC)c(OC)cc2c(=O)n1-c1ccc(O)cc1 |
| – | 230 | 2100 | 8500 | – | – | COC(=O)c1c(-c2cc(OC)c(OC)c(OC)c2)c2cc(OC)c(OC)cc2c(=O)n1C |
| – | 230 | > 10000 | > 10000 | – | – | COC(=O)c1c(-c2cc(OC)c(OC)c(OC)c2)c2cc(OC)c(OC)cc2c(=O)n1C1CCCCC1 |
| – | > 10000 | > 10000 | > 10000 | – | – | COC(=O)c1c(-c2cc(OC)c(OC)c(OC)c2)c2cc(OC)c(OC)cc2c(=O)n1-c1ccc(NC(C)=O)cc1 |

The next lines start with the compound.

| SMILES | IC50 [1] [nM] | IC50 [2] [nM] | IC50 [3] [nM] | IC50 [4] [nM] | EC30 [5] [nM] | IC50 [6] [nM] |
| --- | --- | --- | --- | --- | --- | --- |
| CCCc1nn(C)c2c(=O)[nH]c(-c3cc(S(=O)(=O)N4CCN(C)CC4)ccc3OCC)nc12 | > 10000 | – | – | – | – | – |
| COC(=O)c1c(-c2cc(OC)c(OC)c(OC)c2)c2cc(OC)c(OC)cc2c(=O)n1N1CCOCC1 | – | 26 | > 10000 | > 10000 | – | – |
| COC(=O)c1nc(O)c2cc(OC)c(OC)cc2c1-c1cc(OC)c(OC)c(OC)c1 | – | 900 | > 10000 | > 10000 | – | – |
| COC(=O)c1c(-c2cc(OC)c(O)c(OC)c2)c2ccc(OCc3ccccn3)cc2c(=O)n1-c1ccc(N)cc1 | – | 14 | 2600 | > 10000 | – | – |
| COC(=O)c1c(-c2cc(OC)c(Br)c(OC)c2)c2ccc(OCc3ccccn3)cc2c(=O)n1-c1ccc(N)cc1.Cl.Cl | 2800 | 0.22 | 460 | 8400 | 44 | 750 |
| COc1cc(-c2c(C(=O)N(C)C)n(-c3ccc(N)cc3)c(=O)c3cc(OCc4ccccn4)ccc23)cc(OC)c1OC.Cl.Cl | – | 2100 | > 10000 | > 10000 | – | – |
| COC(=O)c1c(-c2cc(OC)c(OC)c(OC)c2)c2ccc(OCc3ccccc3)cc2c(=O)n1-c1ccc(N)cc1.Cl | > 10000 | 1.2 | 2100 | > 10000 | 130 | 6100 |
| COC(=O)c1c(-c2cc(OC)c(C)c(OC)c2)c2ccc(OCc3ccccn3)cc2c(=O)n1-c1ccc(N)cc1.Cl.Cl | 3500 | 0.39 | 1100 | > 10000 | 37 | 1700 |
| CCOC(=O)c1c(-c2cc(OC)c(OC)c(OC)c2)c2ccc(OCc3ccccn3)cc2c(=O)n1-c1ccc(N)cc1.Cl.Cl | – | 18 | 550 | > 10000 | – | – |
| COC(=O)c1c(-c2cc(O)c(OC)c(OC)c2)c2ccc(OCc3ccccn3)cc2c(=O)n1-c1ccc(N)cc1.Cl.Cl | – | 8.5 | > 10000 | – | – | – |
| COc1cc(-c2c(C(N)=O)n(-c3ccc(N)cc3)c(=O)c3cc(OCc4ccccn4)ccc23)cc(OC)c1OC.Cl.Cl | – | 490 | > 10000 | > 10000 | – | – |
| COc1cc(-c2c(C(=O)O)n(-c3ccc(N)cc3)c(=O)c3cc(OCc4ccccn4)ccc23)cc(OC)c1OC.Cl.Cl | – | 1900 | > 10000 | > 10000 | – | – |
| COC(=O)c1c(-c2cc(OC)c(OC)c(OC)c2)c2ccc(OCc3cccnc3)cc2c(=O)n1-c1ccc(N)cc1.Cl.Cl | > 10000 | 1.1 | 3900 | > 10000 | 9.5 | 3600 |
| CNC(=O)c1c(-c2cc(OC)c(OC)c(OC)c2)c2ccc(OCc3ccccn3)cc2c(=O)n1-c1ccc(N)cc1.Cl.Cl | – | 220 | > 10000 | > 10000 | – | – |
| COC(=O)c1c(-c2cc(OC)c(OC)c(OC)c2)c2ccc(OCc3ccccn3)cc2c(=O)n1-c1ccc(N)cc1.Cl.Cl | > 10000 | 1 | 1300 | – | 7.9 | – |
| COC(=O)c1c(-c2cc(OC)c(OC)c(OC)c2)c2ccc(OCc3ccncc3)cc2c(=O)n1-c1ccc(N)cc1.Cl.Cl | > 10000 | 3.1 | 9500 | > 10000 | 12 | 7000 |
| COC(=O)c1c(-c2cc(OC)c(OC)c(OC)c2)c2ccc(OCCc3ccccn3)cc2c(=O)n1-c1ccc(N)cc1 | – | 5 | > 10000 | > 10000 | – | – |
| COC(=O)c1c(-c2cc(OC)c(OC)c(OC)c2)c2cc(OC)c(OC)cc2c(=O)n1N1CCCCC1 | – | 54 | > 10000 | > 10000 | – | – |
